Experimental data taken from ChEMBL document CHEMBL1150787, “The L80I substitution in the reverse transcriptase domain of the hepatitis B virus polymerase is associated with lamivudine resistance and enhanced viral replication in vitro” (Antimicrob Agents Chemother, 2007).
Activity calls are given as the source filed them. No cut-off for these calls is given here.

Legend:
HBV genotype D [1] = assay: Antiviral activity against HBeAg-deficient HBV genotype D with precore G1896A mutation in human Huh7 cells assessed as viral replication yield at 1 uM after 5 days relative to control; assay type: functional, hepatitis B virus genotype D, Huh-7
Procedure, shortened: (§1)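 Huh7 transfectants were cultured for 5 days with or without 1 μM LMV. Intracellular core-associated HBV DNA was measured by Southern blot and densitometry. Yields were corrected for transfection efficiency by HBsAg in supernatant (IMX immunoassay) and expressed relative to the mean of uninhibited controls (1.0). Each value comes from at least three experiments.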

HBV genotype D [2] = assay: Effect on replication efficiency of HBeAg-deficient HBV genotype D with precore G1896A mutation and reverse transcriptase L80I/L180M/M204I mutation in human Huh7 cells assessed as increase in viral replication yield at 1 uM after 5 days relative to control; assay type: functional, hepatitis B virus genotype D, Huh-7; procedure, shortened: as §1
HBV genotype D [3] = assay: Antiviral activity against HBeAg-deficient HBV genotype D with precore G1896A mutation in human Huh7 cells assessed as inhibition of viral replication after 5 days; assay type: functional, organism-based; details: Hepatitis B virus, Huh-7, 120 h
Procedure, shortened: (§2)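 Huh7 cells grown in DMEM with 10% FBS at 37°C and 5% CO₂, then transiently transfected with each HBV construct. Cultures were exposed continuously to LMV at 0, 0.001, 0.01, 0.1, 1 or 10 μM for 5 days. Intracellular core-associated HBV DNA was quantified by Southern blot, autoradiography and densitometry, normalised to untreated controls. EC50 was taken from a three-parameter logistic fit of three pooled assays.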

HBV genotype D [4] = assay: Antiviral activity against HBV genotype D with reverse transcriptase L180M/M204I mutation in human Huh7 cells assessed as inhibition of viral replication after 5 days; assay type: functional, organism-based; details: hepatitis B virus genotype D; Huh-7; procedure, shortened: as §2
HBV genotype D [5] = assay: Effect on replication efficiency of HBeAg-deficient HBV genotype D with precore G1896A mutation and reverse transcriptase L80I/M204I mutation in human Huh7 cells assessed as decrease in viral replication yield at 1 uM after 5 days relative to control; assay type: functional, hepatitis B virus genotype D, Huh-7; set-up: scale not given: the % may be the effect or the level left; procedure, shortened: as §1
HBV genotype D [6] = assay: Antiviral activity against HBeAg-deficient HBV genotype D with precore G1896A mutation and reverse transcriptase L80I/L180M/M204I mutation in human Huh7 cells assessed as viral replication yield at 1 uM after 5 days relative to control; assay type: functional, hepatitis B virus genotype D, Huh-7; procedure, shortened: as §1
HBV genotype D [7] = assay: Antiviral activity against HBV genotype D in human Huh7 cells assessed as inhibition of viral replication after 5 days; assay type: functional, organism-based; details: Hepatitis B virus, Huh-7, 120 h
Procedure, shortened: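 Huh7 cells (DMEM, 10% FBS, 37°C, 5% CO2) at 60–80% confluence were transiently transfected with a wild-type HBeAg-negative HBV clone or mutants. They were exposed continuously to LMV (0–10 μM) or ADV (0–10 μM). Day-5 intracellular core-associated HBV DNA was measured by Southern blot, autoradiography and densitometry, normalized to untreated controls. Three assays were pooled; EC50 came from a three-parameter logistic fit.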

HBV genotype D [8] = assay: Effect on replication efficiency of HBV genotype D with reverse transcriptase L80I mutation in human Huh7 cells assessed as decrease in viral replication yield at 1 uM after 5 days relative to control; assay type: functional, hepatitis B virus genotype D, Huh-7; set-up: scale not given: the % may be the effect or the level left; procedure, shortened: as §1
HBV genotype D [9] = assay: Effect on replication efficiency of HBV genotype D with reverse transcriptase L80I/L180M/M204I mutation in human Huh7 cells assessed as decrease in viral replication yield at 1 uM after 5 days relative to control; assay type: functional, hepatitis B virus genotype D, Huh-7; set-up: scale not given: the % may be the effect or the level left; procedure, shortened: as §1
HBV genotype D [10] = assay: Antiviral activity against HBV genotype D with reverse transcriptase M204I mutation in human Huh7 cells assessed as inhibition of viral replication after 5 days; assay type: functional, organism-based; details: hepatitis B virus genotype D; Huh-7; procedure, shortened: as §2
HBV genotype D [11] = assay: Antiviral activity against HBeAg-deficient HBV genotype D with precore G1896A mutation and reverse transcriptase L80I/M204I mutation in human Huh7 cells assessed as inhibition of viral replication after 5 days; assay type: functional, organism-based; details: hepatitis B virus genotype D; Huh-7; procedure, shortened: as §2
HBV genotype D [12] = assay: Antiviral activity against HBV genotype D with reverse transcriptase L80I mutation in human Huh7 cells assessed as inhibition of viral replication after 5 days; assay type: functional, organism-based; details: Hepatitis B virus, Huh-7, 120 h; procedure, shortened: as §2
HBV genotype D [13] = assay: Antiviral activity against HBeAg-deficient HBV genotype D with precore G1896A mutation and reverse transcriptase M204I mutation in human Huh7 cells assessed as viral replication yield at 1 uM after 5 days relative to control; assay type: functional, hepatitis B virus genotype D, Huh-7; procedure, shortened: as §1
HBV genotype D [14] = assay: Antiviral activity against HBV genotype D with reverse transcriptase L80I/M204I mutation in human Huh7 cells assessed as viral replication yield at 1 uM after 5 days relative to control; assay type: functional, hepatitis B virus genotype D, Huh-7; procedure, shortened: as §1
HBV genotype D [15] = assay: Antiviral activity against HBV genotype D with reverse transcriptase M204I mutation in human Huh7 cells assessed as viral replication yield at 1 uM after 5 days relative to control; assay type: functional, hepatitis B virus genotype D, Huh-7; procedure, shortened: as §1
HBV genotype D [16] = assay: Antiviral activity against HBeAg-deficient HBV genotype D with precore G1896A mutation and reverse transcriptase L180M/M204I mutation in human Huh7 cells assessed as viral replication yield at 1 uM after 5 days relative to control; assay type: functional, hepatitis B virus genotype D, Huh-7; procedure, shortened: as §1
HBV genotype D [17] = assay: Antiviral activity against HBV genotype D with reverse transcriptase L80I/M204I mutation in human Huh7 cells assessed as inhibition of viral replication after 5 days; assay type: functional, organism-based; details: hepatitis B virus genotype D; Huh-7; procedure, shortened: as §2
HBV genotype D [18] = assay: Antiviral activity against HBV genotype D with reverse transcriptase L180M/M204I mutation in human Huh7 cells assessed as viral replication yield at 1 uM after 5 days relative to control; assay type: functional, hepatitis B virus genotype D, Huh-7; procedure, shortened: as §1
HBV genotype D [19] = assay: Antiviral activity against HBV genotype D with reverse transcriptase L80I mutation in human Huh7 cells assessed as viral replication yield at 1 uM after 5 days relative to control; assay type: functional, hepatitis B virus genotype D, Huh-7; procedure, shortened: as §1
HBV genotype D [20] = assay: Antiviral activity against HBeAg-deficient HBV genotype D with precore G1896A mutation and reverse transcriptase L180M/M204I mutation in human Huh7 cells assessed as inhibition of viral replication after 5 days; assay type: functional, organism-based; details: hepatitis B virus genotype D; Huh-7; procedure, shortened: as §2
HBV genotype D [21] = assay: Antiviral activity against HBeAg-deficient HBV genotype D with precore G1896A mutation and reverse transcriptase M204I mutation in human Huh7 cells assessed as inhibition of viral replication after 5 days; assay type: functional, organism-based; details: hepatitis B virus genotype D; Huh-7; procedure, shortened: as §2
HBV genotype D [22] = assay: Effect on replication efficiency of HBV genotype D with reverse transcriptase L80I/M204I mutation in human Huh7 cells assessed as increase in viral replication yield at 1 uM after 5 days relative to control; assay type: functional, hepatitis B virus genotype D, Huh-7; procedure, shortened: as §1
HBV genotype D [23] = assay: Antiviral activity against HBeAg-deficient HBV genotype D with precore G1896A mutation and reverse transcriptase L80I mutation in human Huh7 cells assessed as inhibition of viral replication after 5 days; assay type: functional, organism-based; details: Hepatitis B virus, Huh-7, 120 h; procedure, shortened: as §2
HBV genotype D [24] = assay: Antiviral activity against HBeAg-deficient HBV genotype D with precore G1896A mutation and reverse transcriptase L80I/L180M/M204I mutation in human Huh7 cells assessed as inhibition of viral replication after 5 days; assay type: functional, organism-based; details: hepatitis B virus genotype D; Huh-7; procedure, shortened: as §2
HBV genotype D [25] = assay: Antiviral activity against HBV genotype D in human Huh7 cells assessed as viral replication yield at 1 uM after 5 days relative to control; assay type: functional, hepatitis B virus genotype D, Huh-7
Procedure, shortened: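 Transiently transfected Huh7 cells were cultured for 5 days with or without 1 μM LMV. Intracellular core-associated HBV DNA was measured by Southern blot, corrected for transfection efficiency using supernatant HBsAg (IMX enzyme immunoassay), and expressed relative to the mean of the uninhibited controls (set to 1.0). Data come from at least three experiments.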

HBV genotype D [26] = assay: Antiviral activity against HBeAg-deficient HBV genotype D with precore G1896A mutation and reverse transcriptase L80I/M204I mutation in human Huh7 cells assessed as viral replication yield at 1 uM after 5 days relative to control; assay type: functional, hepatitis B virus genotype D, Huh-7; procedure, shortened: as §1
HBV genotype D [27] = assay: Effect on replication efficiency of HBeAg-deficient HBV genotype D with precore G1896A mutation and reverse transcriptase L80I mutation in human Huh7 cells assessed as decrease viral replication yield at 1 uM after 5 days relative to control; assay type: functional, hepatitis B virus genotype D, Huh-7; set-up: scale not given: the % may be the effect or the level left; procedure, shortened: as §1
HBV genotype D [28] = assay: Antiviral activity against HBV genotype D with reverse transcriptase L80I/L180M/M204I mutation in human Huh7 cells assessed as inhibition of viral replication after 5 days; assay type: functional, organism-based; details: hepatitis B virus genotype D; Huh-7; procedure, shortened: as §2
HBV genotype D [29] = assay: Antiviral activity against HBV genotype D with reverse transcriptase L80I/L180M/M204I mutation in human Huh7 cells assessed as viral replication yield at 1 uM after 5 days relative to control; assay type: functional, hepatitis B virus genotype D, Huh-7; procedure, shortened: as §1
HBV genotype D [30] = assay: Antiviral activity against HBeAg-deficient HBV genotype D with precore G1896A mutation and reverse transcriptase L80I mutation in human Huh7 cells assessed as viral replication yield at 1 uM after 5 days relative to control; assay type: functional, hepatitis B virus genotype D, Huh-7; procedure, shortened: as §1

## Nc1ccn([C@@H]2CS[C@H](CO)O2)c(=O)n1 [LAMIVUDINE]
HBV genotype D [1]
  fold change (FC): 0.35
HBV genotype D [2]
  Activity: 506%
HBV genotype D [3]
  EC50: 460 nM
HBV genotype D [4]
  Activity: inactive
HBV genotype D [5]
  Activity: 80%
HBV genotype D [6]
  fold change (FC): 3.27
HBV genotype D [7]
  EC50: 410 nM
HBV genotype D [8]
  Activity: 82%
HBV genotype D [9]
  Activity: 48%
HBV genotype D [10]
  Activity: inactive
HBV genotype D [11]
  Activity: inactive
HBV genotype D [12]
  EC50: 30 nM
HBV genotype D [13]
  fold change (FC): 1.4
HBV genotype D [14]
  fold change (FC): 3.76
HBV genotype D [15]
  fold change (FC): 0.38
HBV genotype D [16]
  fold change (FC): 0.54
HBV genotype D [17]
  Activity: inactive
HBV genotype D [18]
  fold change (FC): 0.65
HBV genotype D [19]
  fold change (FC): 0.06
HBV genotype D [20]
  Activity: inactive
HBV genotype D [21]
  Activity: inactive
HBV genotype D [22]
  Activity: 902%
HBV genotype D [23]
  EC50: 30 nM
HBV genotype D [24]
  Activity: inactive
HBV genotype D [25]
  fold change (FC): 0.33
HBV genotype D [26]
  fold change (FC): 0.27
HBV genotype D [27]
  Activity: 88%
HBV genotype D [28]
  Activity: inactive
HBV genotype D [29]
  fold change (FC): 0.34
HBV genotype D [30]
  fold change (FC): 0.04
